Measured values taken from PubChem BioAssay.
Unmarked numbers belong to inactive results. Inconclusive results are not listed. Activity calls are given as the source filed them.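 The calls were made as follows, unless noted: active = inhibition over a set limit, the all-compound mean plus 3 SD, in both replicate runs; inconclusive = over that limit in just one replicate run; inactive = at or under that limit in both runs.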

Experiments:
[1] = OD615 S. cerevisiae growth inhibition, permissive medium, pilot counter-assay, permissive growth control for S. cerevisiae lifespan shortening project (AID 705;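 active = growth inhibition above 25% in both replicates, a cutoff set 3 SD above the mean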); conditions: OD615, 24 h, at 10 µM, active compounds read high
Procedure, shortened: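 System: Engineered DeaD yeast | Buffer or medium: SC raffinose/galactose permissive medium | Doses: 10 µM single dose, 0.25% DMSO | Times: 24 h exposure, 30 °C | Measured by: OD615 turbidity read | Read-out: Yeast growth inhibition indicated by reduced 24 h OD615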

[2] = Restrictive medium S. cerevisiae growth inhibition, OD615, pilot screen of yeast lifespan reduction project, restrictive growth control (AID 706;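 active = growth inhibition above a set limit, 3 SD over mean compound inhibition, in both replicates, cut at about 43% in these data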;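 also: modified DeaD lifespan yeast strain shifted to restrictive glucose medium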); conditions: OD615, 48 h, at 10 µM, active compounds read high
Procedure, shortened: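 Assay system: engineered S. cerevisiae DeaD strain; Buffer or medium: CSMM-D glucose medium; Dosing: 10 µM compound, 0.25% DMSO; Times: cell pre-growth 4 h, compound exposure 48 h, 30 °C; Detection: absorbance (optical density) measured at 615 nm.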

[3] = viability gain of MRP-1-high H69AR cells under doxorubicin, pilot screen, MRP-1 activator project, CellTiter-Glo, duplicate (AID 807;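 active = viability increase at or above a cutoff of the median across tested compounds plus 3 SD, cut at about 8.5% in these data, passing the limit was not always enough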;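 also: compound pretreatment 18-22 h then 72 h combined with doxorubicin; 0% = doxorubicin alone and 100% = vehicle without doxorubicin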); conditions: H69AR viability with doxorubicin, CellTiter-Glo luminescence; at 10 µM; active compounds read high
[4] = growth suppression of beta-catenin knockout HCT116, pilot screen, human colon tumor cells (AID 823;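 active = cell viability at or below a set limit in both duplicate runs, the limit being the all-compound median minus 4 SD, cut at about 23% in these data, passing the limit was not always enough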;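 also: 0% = wells killed by 20 µM Hyamine and 100% = untreated DMSO cell wells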); conditions: CellTiter-Glo, 60 h, at 10 µM, active compounds read low
[5] = inhibitors of the yeast RAM network, pilot screen, dse1pr::URA3 reporter, 5-FOA selection (AID 869);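 also: 0% = DMSO wells with no growth and 100% = 10 µM 1-NA-PP1 with full growth; RAM network block rescues cells from 5-FOA so hits raise OD615 growth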; conditions: S. cerevisiae dse1pr::URA3 5-FOA growth, OD615, 2 d; at 10 µM; active compounds read high; strain carries analog-sensitive mutant Cbk1 kinase
[6] = RAM signaling pathway blockade in yeast – S. cerevisiae, Pdr1DBD-CYC8 efflux-inhibited sensitized strain, primary screen (AID 1298;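 active = RAM network inhibition above 8.4% in each of two replicates, 3 SD over the compound average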;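 also: 0% = DMSO untreated cells without growth and 100% = 10 µM 1-NA-PP1 full growth; higher means more yeast growth rescued from 5-FOA killing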); conditions: S. cerevisiae cbk1-as DSE1-URA3 strain, 5-FOA growth OD615, 2 d; at 50 µM; active compounds read high

Row | SMILES | growth inhibition [1] [%] | growth inhibition [2] [%] | viability increase [3] [%] | viability [4] | inhibition [5] [%] | RAM network inhibition [6] [%]
1 | CC1(C)SCC(C(=O)O)N1C=O (stereo unspecified) | -16 | -6.9 | -0.04 | 105% | 1.66 | 2.9
2 | N#Cc1c2n(cnc1=O)CCCCC2 | -15.7 | 3.32 | -1.5 | 100% | 0.835 | 3.53
3 | COc1ccc(Cn2c(=O)n(Cc3ccco3)c(=N)c3c4c(sc32)COC(C)(C)C4)cc1 | -17.7 | -5.45 | -5.35 | 66.2% | 0.42 | 2.55
4 | COC(=O)c1cn(NC(=O)c2cnccn2)c(=O)c2ccccc12 | -5.4 | 16.9 | 2.86 | 27.8% | 1.15 | -0.31
5 | Cc1cccc(NC(=O)Cn2cnc3c(cnn3-c3ccc(F)cc3)c2=O)c1C | -1.04 | -2.65 | -8.31 | 29.6% | 0.735 | 2.47
6 | CN1CCc2c(sc3nc(SCC(N)=O)n(-c4ccccc4)c(=O)c23)C1 | -17.8 | 9.25 | -0.53 | 84.3% | 4.08 | 3.54
7 | COc1cc2[nH]c(=O)n(CCC(=O)N3CCN(c4cccc(C)c4C)CC3)c(=O)c2cc1OC | 2.25 | -5.83 | -5.18 | 84.2% | 0.615 | 5.67
8 | Cc1ccc(S(=O)(=O)c2nc(-c3cccs3)oc2SCC(N)=O)cc1 | -8.57 | 10.4 | -2.87 | 106% | -0.475 | 3.22
9 | CCOc1ccc(-n2c(SCC(N)=O)nc3c(c2=O)SCC3)cc1 | -1.29 | 8.27 | -0.72 | 98.2% | 2.31 | 7.32
10 | CC(C)N(C(=O)C1CC(=O)OC12CCCCC2)C(C)C (stereo unspecified) | 1.46 | 3.32 | -0.41 | 99.1% | 1.32 | 0.1
11 | O=C(CNC(=O)Cn1ccc2ccccc2c1=O)NCCCN1CCN(c2cccc(Cl)c2)CC1 | -15.3 | -5.33 | -5.42 | 57.3% | 1.63 | 2.03
12 | COc1ccc(-c2cc3ccccc3n2CC(O)CN2CCOCC2)cc1 (stereo unspecified) | -4.27 | -5.21 | -6.02 | 89.7% | 0.59 | 2.87
13 | Cn1c(=O)[nH]c(=O)c2c1nc(Sc1ncccn1)n2CCCc1ccccc1 | -10.3 | -9.67 | -4.15 | 97% | 1.43 | 7.26
14 | COc1cc(-c2nnn(CC#N)n2)ccc1OCc1ccccc1 | -6.28 | 9.63 | 0.59 | 94.5% | 1.28 | 1.51
15 | CCOC(=O)C1(c2csc(N)n2)COC(=O)C1 (stereo unspecified) | -11.9 | 0.175 | -0.78 | 96.8% | 2.44 | 2.75
16 | COc1cc(-c2nc3cnccn3c2Nc2ccc3c(c2)OCCO3)ccc1O | -15.6 | -2.52 | -7.25 | 84.5% | 2.98 | 11.8
17 | CC1(C)Cc2nc3sc4c(=O)n(CC(=O)NCc5ccco5)cnc4c3cc2CO1 | -8.59 | 7.79 | -5.22 | 40.5% | 0.68 | 4.21
18 | Cc1ccccc1C(=O)Nc1nnc(-c2ccc(F)cc2)o1 | -3.21 | 11.5 | -2.91 | 33% | 0.6 | 4.65

Row | SMILES | growth inhibition [1] [%] | growth inhibition [2] [%] | viability increase [3] [%] | viability [4] | inhibition [5] [%] | RAM network inhibition [6] [%]
19 | COc1ccc(-c2nc(N3CCOCC3)nc3n[nH]c(N)c23)cc1 | -5.32 | 14.9 | -6.84 | 74.7% | 0.26 | 3.37
20 | O=C1CC(N2CCN(Cc3ccc4c(c3)OCO4)CC2)C(=O)N1Cc1ccc(N2CCCC2=O)cc1 (stereo unspecified) | -28.2 | -0.61 | -1.61 | 90.3% | 2.29 | 7.63
21 | CC12COC3(C(=O)Nc4cccnc4)CC1CCC32C (stereo unspecified) | -5.62 | 1.04 | -2.08 | 109% | 1.51 | 2.55
22 | CCn1c(=O)cc(C(=O)OC)sc1=Nc1ccc(F)c(F)c1 | 1.93 | -8.74 | -8.26 | 18.6% (active) | 1.11 | 7.21
23 | COc1ccc(NC(=O)C2CCC(C)(C(=O)O)C2(C)C)cc1 (stereo unspecified) | 1 | 3.7 | -0.59 | 96% | 1.27 | 3.75
24 | Cc1cccc(N(CC(=O)Nc2c(C)n(C)n(-c3ccccc3)c2=O)S(C)(=O)=O)c1C | -16.3 | -3.62 | -1.08 | 95.3% | 1.41 | 5.77
25 | CC(C)CC(NC(=O)C1CCC(C)CC1)C(=O)Nc1ccccn1 (stereo unspecified) | -11.7 | 2.61 | -1.42 | 92.9% | 0.5 | 3.07
26 | CCO/C=N/c1c(C#N)c(CC#N)nn1-c1ccccc1 | -13.5 | 2.31 | -1.36 | 94.6% | 2.31 | 1.41
27 | CC(=O)NCCN=Cc1sc2ccccc2c1O | -8.43 | -2.56 | -2.42 | 92.6% | -0.315 | -0.37
28 | Cc1c(C(=O)NCCC2=CCCCC2)oc2ccc(S(=O)(=O)N3CCOCC3)cc12 | 2.48 | 8.58 | -0.96 | 31.5% | 2.62 | 8.35
29 | CC1(C)Cc2nc(-c3ccccc3)n3cnnc3c2CO1 | -8.06 | -4.3 | -1.77 | 102% | 0.36 | 4.42
30 | CC(=O)c1ccc(NC(=O)CSc2nnc(NC(=O)CN3CCOCC3)s2)cc1 | 8.22 | 7.59 | -1.64 | 102% | 2.19 | 0.62
31 | CCN1C(=S)SC(=O)C1=C1C=C(C)OC(C)=C1 | -11 | 14.9 | -3.02 | 91.9% | 2.55 | 5.1
32 | O=C(NCc1ccc2c(c1)OCO2)C1CCN(c2ccc(S(=O)(=O)N3CCCC3)cc2)CC1 | -20.2 | -1.93 | -6.29 | 65.5% | 3.25 | 4.72
33 | O=C(O)CN1C(=O)Nc2ccc(Br)cc2C1c1ccccc1 (stereo unspecified) | 0.155 | -8.88 | -2.28 | 93.6% | -0.025 | 0.79
34 | O=c1[nH]n(-c2ncnc3c2cnn3-c2ccccc2)c(=O)c2ccccc12 | -3.32 | 13.1 | -2.9 | 101% | 1.52 | 2.07
35 | CCn1cc(C(=O)NC2CCCCCC2)c2cc(OC)c(OC)cc2c1=O | -29.2 | 1.87 | -3.91 | 76.3% | 2.02 | 4.11
36 | CCCCNC(=O)c1ccc(NC(=O)C2CCCO2)cc1 (stereo unspecified) | -3.29 | -3.53 | -0.44 | 96.5% | 1.81 | 3.01
